TbMetRS inhib – Trypanosoma brucei MetRS inhibition; purified T. brucei MetRS, ATP depletion, Kinase-Glo luminescence; inhibition, % at 11.9 µM; 360,000 tested, 0.4% active;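 active means inhibition above a per-plate cutoff of the control wells' mean inhibition plus 3 SD, cut at about 5.5% in these data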
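technique = Kinase-Glo luminescence, ATP depletion format | system = purified MetRS (methionyl-tRNA synthetase) enzyme from Trypanosoma brucei | timing = 15 min preincubation, 2 h reaction, all 25 °C | evaluation = percent inhibition versus plate control medians | dosing = single dose, 11.9 µM final nominal, 0.9% final DMSO | also added = substrates ATP, L-methionine and bulk Escherichia coli tRNA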
NCF1 inh – blocks human p47phox regulatory protein of NADPH oxidases; 220,000 tested, 0.53% active; p47phox/p22phox peptide binding, fluorescence polarization, 2 h; inhibition, % at 24.7 µM; AID 1274; P14598
14-3-3 Bad inh – disrupts binding of bovine 14-3-3 zeta to phospho-Bad peptide; P63103; TR-FRET 14-3-3zeta/Dy647-pBad peptide displacement, 1 h; inhibition, % at 21.7 µM; 220,000 tested, 0.71% active;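 active means inhibition above about 70%, limit read from the data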
eIF4E 4G PPI – eIF4E/eIF4G interaction inhibition in translation initiation | P63073+Q04637 | TR-FRET eIF4E-eIF4GI(517-606) binding, 2 h | inhibition, % at 21.7 µM | 220,000 tested, 0.37% active | AID 782
UBC9 SUMO inh – SUMOylation inhibition; P63279; HTRF SUMOylation assay, SAE1/SAE2 + UBC9, in vitro; inhibition, % at 35 µM; 290,000 tested, 0.36% active; in the data active means inhibition above about 50%, passing the limit was not always enough
p97 ATPase inh – blocks human p97 ATPase activity; P55072; recombinant p97 ATPase, Kinase-Glo ATP luminescence, 3 h; inhibition, % at 8 µM; 220,000 tested, 0.42% active; AID 1481; in the data active means inhibition above about 15%
Target sequence (P55072 whole entry, looked up): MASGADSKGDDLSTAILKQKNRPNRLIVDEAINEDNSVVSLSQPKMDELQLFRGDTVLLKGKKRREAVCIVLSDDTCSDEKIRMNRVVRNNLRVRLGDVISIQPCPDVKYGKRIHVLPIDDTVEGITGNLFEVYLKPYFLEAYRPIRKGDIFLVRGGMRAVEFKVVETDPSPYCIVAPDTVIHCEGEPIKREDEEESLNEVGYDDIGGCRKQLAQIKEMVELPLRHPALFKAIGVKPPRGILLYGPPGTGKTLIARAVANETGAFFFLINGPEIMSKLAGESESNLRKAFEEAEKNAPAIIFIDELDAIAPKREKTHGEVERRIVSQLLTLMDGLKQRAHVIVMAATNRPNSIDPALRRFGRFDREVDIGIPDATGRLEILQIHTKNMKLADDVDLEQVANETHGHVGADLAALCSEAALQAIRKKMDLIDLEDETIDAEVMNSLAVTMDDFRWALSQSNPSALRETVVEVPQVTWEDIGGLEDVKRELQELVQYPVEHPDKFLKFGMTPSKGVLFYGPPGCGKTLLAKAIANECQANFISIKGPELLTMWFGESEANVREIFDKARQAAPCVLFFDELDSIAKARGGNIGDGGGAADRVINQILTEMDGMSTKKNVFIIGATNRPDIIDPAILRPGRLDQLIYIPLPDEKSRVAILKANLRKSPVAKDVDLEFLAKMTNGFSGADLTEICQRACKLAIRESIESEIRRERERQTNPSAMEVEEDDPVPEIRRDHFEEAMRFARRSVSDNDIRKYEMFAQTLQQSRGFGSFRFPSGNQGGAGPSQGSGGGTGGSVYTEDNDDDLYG
Large screens that a line does not name were inactive; [ ] = another dose, or the depositor's remark. An excerpt weighted towards active compounds, which were near 1.6% of everything screened.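 How the source made its calls, unless noted: active means inhibition above about 30% (limit read from the data); inactive means the rest.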

COCCN(CC(=O)Nc1cccc(C)c1C)C(=O)c1oc2c(Cl)cccc2c1C	none (no result: NCF1 inh, 14-3-3 Bad inh, eIF4E 4G PPI, UBC9 SUMO inh, p97 ATPase inh)
Cc1ccc(CSc2nnc(SCC(=O)N/N=C/c3c[nH]c4ccccc34)s2)cc1	NCF1 inh 39, 14-3-3 Bad inh 95 (no result: UBC9 SUMO inh)
COc1cc(/C=C(\C#N)C(=O)Nc2cccc(C(=O)O)c2)ccc1OCc1ccc(C)cc1	none (no result: NCF1 inh, 14-3-3 Bad inh, eIF4E 4G PPI, p97 ATPase inh)
Cc1cc(C)cc(OCC(=O)Nc2ccc(N3CCCC3)cc2)c1	14-3-3 Bad inh 100[fluorescence artefact?]
Cc1cc(C(=O)OCC(=O)NC2CCCCC2C)c2ccccc2n1 (centres undefined)	none (no result: NCF1 inh, 14-3-3 Bad inh, eIF4E 4G PPI, UBC9 SUMO inh, p97 ATPase inh)
COc1ccc(C(=O)NCc2nnc(SCC(=O)N3CCCC3)o2)cc1OC	none (no result: NCF1 inh, 14-3-3 Bad inh, eIF4E 4G PPI, p97 ATPase inh)
Cc1ccc(S(=O)(=O)Nc2ccc(Br)cc2C(NCC(=O)O)c2ccccc2)cc1 (centres undefined)	none
CN(C)CCCNc1cc(C(C)(C)C)nc2c(-c3ccc(Cl)cc3)cnn12	NCF1 inh 65, 14-3-3 Bad inh 79, eIF4E 4G PPI 36
COc1cc(Sc2ccc(C)cc2)c(OC)cc1N	14-3-3 Bad inh 76
C=C(C)C(=O)Nc1cccc(C2=NOC3(C2)C[C@@H](C(N)=O)N(C(=O)c2ccc(Cl)cc2)C3)c1 (some centres undefined)	none (no result: TbMetRS inhib, p97 ATPase inh)
CCOc1cccc(C(=O)Nc2ccc(N3CCCC3)cc2)c1	none (no result: NCF1 inh, 14-3-3 Bad inh, eIF4E 4G PPI, p97 ATPase inh)
COc1cc(-c2nnc(-c3ccccc3)o2)cc(OC)c1OC	NCF1 inh 32
CCOC(=O)/C(C#N)=C/c1c(N2CCN(CC)CC2)nc2c(C)cccn2c1=O	none (no result: NCF1 inh, 14-3-3 Bad inh, eIF4E 4G PPI, p97 ATPase inh)
CC(C(=O)N1CCN(c2ccccc2)CC1)c1ccc([N+](=O)[O-])cc1 (centres undefined)	none (no result: NCF1 inh, 14-3-3 Bad inh, eIF4E 4G PPI, p97 ATPase inh)
Clc1ccc(SCCn2cncn2)cc1	14-3-3 Bad inh 73
O=C(CSc1nnc(-c2ccccc2)n1C1CCCCC1)Nc1ccc(S(=O)(=O)Nc2ccccn2)cc1	eIF4E 4G PPI 53
CC(C)OCCCn1c(-c2ccc(Br)cc2)c[nH]c1=S	none
Cc1ccc(NC(=O)CN(C)C(=O)Nc2ccc(C)cc2)cc1	none (no result: NCF1 inh, 14-3-3 Bad inh, eIF4E 4G PPI, p97 ATPase inh)
CCOc1cc(/C=C(\C#N)C(=O)Nc2cccc(C(=O)O)c2)ccc1OCc1ccc(Br)cc1	UBC9 SUMO inh 62 (no result: NCF1 inh, 14-3-3 Bad inh, eIF4E 4G PPI, p97 ATPase inh)
C/C(COc1ccccc1)=N\NC(=O)c1nnn(-c2nonc2N)c1CSc1ccc(C)cc1	none (no result: NCF1 inh, 14-3-3 Bad inh, eIF4E 4G PPI, UBC9 SUMO inh, p97 ATPase inh)
Cc1[nH]n(-c2ccccc2)c(=O)c1C(C[N+](=O)[O-])c1ccc(Cl)cc1 (centres undefined)	none
Oc1c(Cl)cc(Cl)cc1CNc1ccccn1	none (no result: NCF1 inh, 14-3-3 Bad inh, eIF4E 4G PPI, p97 ATPase inh)
FC(F)(F)c1nnc2c(Sc3ccccc3)nc3ccccc3n12	none
CCOC(=O)CC1(C)Sc2ccccc2N1S(=O)(=O)c1ccc(C)cc1 (centres undefined)	none (no result: NCF1 inh, 14-3-3 Bad inh, eIF4E 4G PPI, UBC9 SUMO inh, p97 ATPase inh)
O=C1OCC/C1=C\OCCCO/C=C1\CCOC1=O	eIF4E 4G PPI 86
CC1(C(=O)Nc2cccc3ccccc23)CCN1C(=O)Cc1ccc(Cl)cc1Cl (centres undefined)	none (no result: NCF1 inh, 14-3-3 Bad inh, eIF4E 4G PPI, UBC9 SUMO inh, p97 ATPase inh)
COc1cccc(/C=C/C(=O)OCC(=O)Nc2cccc(S(=O)(=O)N3CCOCC3)c2)c1OC	none
C/C=C\C=C/C(=O)Nc1cccc(C2=NOC3(C2)C[C@@H](C(N)=O)N(C(=O)/C=C/CC)C3)c1 (some centres undefined)	eIF4E 4G PPI 75 (no result: p97 ATPase inh)
O=C1OC(Nc2cc(Br)cc3cccnc23)c2ccccc21 (centres undefined)	UBC9 SUMO inh 88.0
O=C1CSC(=S)N1/N=C/c1ccc(O)c(O)c1O	14-3-3 Bad inh 96, eIF4E 4G PPI 84, UBC9 SUMO inh inconclusive
CN(C)CCNC(=O)/C(=C/c1ccc(-c2ccc(Cl)cc2Cl)o1)NC(=O)c1ccccc1	NCF1 inh 31.8
CC1=Nc2nc(N3CCCCC3)c(C#N)c3c4c(nc(c23)N1)N(c1ccc(C(C)C)cc1)C(=O)C4	UBC9 SUMO inh 60
Cc1[nH]n(-c2ccccc2)c(=O)c1C(C[N+](=O)[O-])c1ccc(F)cc1 (centres undefined)	UBC9 SUMO inh 88
CCOC(=O)C1CCCN(S(=O)(=O)c2cnc(Cl)c(Br)c2)C1 (centres undefined)	none (no result: NCF1 inh, 14-3-3 Bad inh, eIF4E 4G PPI, p97 ATPase inh)
N#CC(C#N)=C1C=C2C=C(N3CCOCC3)CCC2CC1 (centres undefined)	NCF1 inh 65
CCn1c(C)cc(/C=C2/SC(=S)NC2=O)c1C	none
COc1ccc(-c2c(C)nn(Cc3ccccc3)c2N)cc1	14-3-3 Bad inh 86
